Measured values reported in ChEMBL document CHEMBL4325910, “Design and synthesis of rosiglitazone-ferulic acid-nitric oxide donor trihybrids for improving glucose tolerance” (Eur J Med Chem, 2019).
Active and inactive are the calls of the source. No cut-off for these calls is given here.

How the values were obtained:
hERG (KCNH2) [1] = target: T1, hERG (KCNH2) (Homo sapiens, UniProt Q12809); assay: Inhibition of human ERG expressed in CHO cells at 2.5 uM by patch clamp assay relative to control; assay type: cell-based; conditions: CHO cells that express hERG
T1 sequence (Q12809 whole entry): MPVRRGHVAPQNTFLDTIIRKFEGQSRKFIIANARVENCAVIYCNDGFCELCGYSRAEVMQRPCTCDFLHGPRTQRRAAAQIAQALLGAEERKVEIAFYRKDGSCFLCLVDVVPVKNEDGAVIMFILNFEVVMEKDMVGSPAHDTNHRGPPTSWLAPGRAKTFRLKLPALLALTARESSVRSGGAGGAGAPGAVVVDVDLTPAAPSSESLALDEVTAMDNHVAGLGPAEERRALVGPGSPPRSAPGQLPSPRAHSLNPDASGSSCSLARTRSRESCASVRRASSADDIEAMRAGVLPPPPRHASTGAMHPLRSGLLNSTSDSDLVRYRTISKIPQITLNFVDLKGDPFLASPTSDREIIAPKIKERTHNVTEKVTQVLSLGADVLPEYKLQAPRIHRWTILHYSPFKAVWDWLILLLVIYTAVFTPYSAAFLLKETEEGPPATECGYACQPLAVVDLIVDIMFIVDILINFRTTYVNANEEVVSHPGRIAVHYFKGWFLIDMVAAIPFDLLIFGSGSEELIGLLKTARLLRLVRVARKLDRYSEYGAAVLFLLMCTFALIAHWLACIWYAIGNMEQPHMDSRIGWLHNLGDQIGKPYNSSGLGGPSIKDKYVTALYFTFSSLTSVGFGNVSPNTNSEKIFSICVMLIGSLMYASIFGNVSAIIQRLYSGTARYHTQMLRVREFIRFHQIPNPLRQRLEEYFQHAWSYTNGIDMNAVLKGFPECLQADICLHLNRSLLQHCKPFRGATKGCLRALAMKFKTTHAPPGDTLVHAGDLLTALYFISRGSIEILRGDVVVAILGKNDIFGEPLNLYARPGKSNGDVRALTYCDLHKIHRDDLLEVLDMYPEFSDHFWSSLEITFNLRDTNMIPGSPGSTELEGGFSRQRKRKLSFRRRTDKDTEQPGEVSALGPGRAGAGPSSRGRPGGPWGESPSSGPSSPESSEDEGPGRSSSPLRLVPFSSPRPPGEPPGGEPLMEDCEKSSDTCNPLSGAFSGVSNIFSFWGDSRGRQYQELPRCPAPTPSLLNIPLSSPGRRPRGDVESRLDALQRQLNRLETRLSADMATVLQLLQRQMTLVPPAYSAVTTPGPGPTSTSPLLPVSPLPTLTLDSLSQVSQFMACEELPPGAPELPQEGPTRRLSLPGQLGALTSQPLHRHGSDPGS

hERG (KCNH2) [2] = target: T1, hERG (KCNH2); assay: Inhibition of human ERG expressed in CHO cells at 40 uM by patch clamp assay relative to control; assay type: cell-based; conditions: CHO cells that express hERG
[3] = target: Voltage-gated inwardly rectifying potassium channel KCNH2 (Homo sapiens, UniProt Q12809); assay: Inhibition of human ERG expressed in CHO cells by patch clamp assay; assay type: cell-based
Sequence of Voltage-gated inwardly rectifying potassium channel KCNH2 (Q12809 whole entry): as above

Platelet [4] = assay: Antiplatelet activity in platelet rich plasma (unknown origin) assessed as inhibition of arachidonic acid-induced platelet aggregation; assay type: functional, cell-based
3T3-L1 [5] = assay: Induction of insulin-stimulated 2-NBDG uptake in TNF-alpha-induced insulin resistant mouse 3T3L1 cells at 10 uM preincubated for 48 hrs followed by 2-NBDG addition measured after 30 mins in presence of insulin by fluorescence assay; assay type: functional, cell-based
Outline: (§1)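 Day-8 differentiated 3T3-L1 adipocytes received TNF-α (4 ng/mL) daily for 4 days. They were pretreated in triplicate for 48 h (C-PTIO 20 μM where indicated), then given 100 μM 2-NBDG at 37 °C for 30 min in the dark, with or without insulin. After KRP washes, fluorescence was read at Ex/Em 485/515 nm. Three experiments, mean ± SD.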

hERG (KCNH2) [6] = target: T1, hERG (KCNH2); assay: Inhibition of human ERG expressed in CHO cells at 10 uM by patch clamp assay relative to control; assay type: cell-based; conditions: CHO cells that express hERG
Aquaporin-2 [7] = target: T2, Aquaporin-2 (Homo sapiens, UniProt P41181); assay: Induction of membrane translocation of biotinylated human AQP2 expressed in rat IMCD cells at 10 to 50 uM after 30 mins by FITC-staining based confocal fluorescence microscopic analysis; assay type: cell-based; conditions: 0.5 h
T2 sequence (P41181 whole entry): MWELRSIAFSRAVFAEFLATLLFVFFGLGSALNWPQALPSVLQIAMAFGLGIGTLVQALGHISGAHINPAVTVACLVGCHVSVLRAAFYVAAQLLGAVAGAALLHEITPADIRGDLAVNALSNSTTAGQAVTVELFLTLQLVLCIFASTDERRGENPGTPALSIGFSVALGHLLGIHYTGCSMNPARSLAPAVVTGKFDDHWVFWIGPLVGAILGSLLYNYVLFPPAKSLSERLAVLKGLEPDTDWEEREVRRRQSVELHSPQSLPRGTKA
Outline: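 Primary SD rat IMCD cells, day 5, were transfected with a human AQP2 plasmid (5 h, serum-free) and cultured 48 h. They were treated for 30 min, with 0.1% DMSO as vehicle and forskolin 100 μM as reference. Cells were fixed in paraformaldehyde, permeabilized with Triton X-100 and quenched with H2O2/methanol. They were stained with FITC-anti-AQP2 and imaged by confocal microscopy.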

hERG (KCNH2) [8] = target: T1, hERG (KCNH2); assay: Inhibition of human ERG expressed in CHO cells at 20 uM by patch clamp assay relative to control; assay type: cell-based; conditions: CHO cells that express hERG
[9] = Toxicity in po dosed ICR mouse administered as single dose via gavage treated on day 1 and measured daily up to 14 days; assay type: organism-based; conditions: in vivo
Outline: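 Mice of both sexes, 7 weeks old, were randomized and given one oral gavage dose on day 1. Dose levels were 500, 1000, 2000, 3000, 4000 or 5000 mg/kg, or 2000, 4000 and 5000 mg/kg, with n = 10 per group. Behaviour, health and mortality were checked daily for 14 days, and total deaths were counted on day 14. LD50 was calculated with 95% confidence limits.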

Platelet [10] = assay: Antiplatelet activity in platelet rich plasma (unknown origin) assessed as inhibition of ADP-induced platelet aggregation at 8 mM relative to control; assay type: functional
[11] = Toxicity in spontaneous db/db BKS.Cg-Dock7m +/+ Leprdb/J mouse assessed as body weight gain at 27 umol/kg, po administered as daily dose via gavage treated for 18 days measured post last dose (reference value: 5.6 +/- 2.1 g); assay type: organism-based; conditions: in vivo, 432 h
Platelet [12] = assay: Antiplatelet activity in platelet rich plasma (unknown origin) assessed as inhibition of ADP-induced platelet aggregation; assay type: functional, cell-based
hERG (KCNH2) [13] = target: T1, hERG (KCNH2); assay: Inhibition of human ERG expressed in CHO cells at 1.25 uM by patch clamp assay relative to control; assay type: cell-based; conditions: CHO cells that express hERG
Aquaporin-2 [14] = target: T2, Aquaporin-2; assay: Induction of membrane translocation of biotinylated human AQP2 expressed in rat IMCD cells at 10 to 50 uM after 30 mins by Western blot analysis; assay type: cell-based; conditions: 0.5 h
Outline: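 Human AQP2-transfected primary rat IMCD cells were treated for 30 min. Surface proteins were biotinylated with sulfo-NHS-LC-biotin (3 mg/mL, 60 min, 4 °C), then cells lysed in 1% NP-40 and pulled down overnight on streptavidin beads. Biotinylated and total AQP2 (30 μg/lane) were blotted with anti-AQP2 and quantified by densitometry as the biotinylated/total ratio. Three experiments, mean ± SD.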

L02 = assay: Inhibition of cellular glucose output in dexamethasone-induced insulin resistant human L02 cells assessed as insulin-stimulated glucose uptake at 10 uM preincubated for 24 hrs followed by insulin stimulation measured after 24 hrs by glucose oxidase method (reference value: 4.5 +/- 0.7%); assay type: functional; set-up: scale not given: the % may be the effect or the level left
hERG (KCNH2) [15] = target: T1, hERG (KCNH2); assay: Inhibition of human ERG expressed in CHO cells at 5 uM by patch clamp assay relative to control; assay type: cell-based; conditions: CHO cells that express hERG
3T3-L1 [16] = assay: Induction of insulin-stimulated 2-NBDG uptake in TNF-alpha-induced insulin resistant mouse 3T3L1 cells preincubated for 48 hrs followed by 2-NBDG addition measured after 30 mins in presence of insulin by fluorescence assay; assay type: functional, cell-based; outline: as §1
3T3-L1 [17] = assay: Induction of adipogenesis in mouse 3T3L1 preadipocytes assessed as increase in intracellular triglyceride level at 10 uM treated every other day up to day 14 by AdipoRed staining based confocal microscopic method; assay type: functional, cell-based
Outline: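 3T3-L1 preadipocytes were grown to confluence plus 48 h. Differentiation was induced with 1.0 μM dexamethasone, 0.5 mM IBMX and 1.0 μg/mL insulin for 48 h, then insulin alone. Compound or 0.1% DMSO was added every other day to day 14. Cells were washed in KRP, stained with AdipoRed for 15 min in the dark, imaged confocally and read at Ex/Em 485/572 nm.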

[18] = Metabolic stability in human liver microsomes after 2 hrs in presence of NADPH by HPLC analysis; assay type: ADME, Microsome; conditions: read-out: Stability
Outline: (§2)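 Compound (100 mM DMSO stock) was added in triplicate to 0.1 M phosphate buffer pH 7.4 with 3.3 mM MgCl2 and human liver microsomes, then preincubated 5 min at 37 °C. NADPH (1.3 mM stock) was added and incubation continued 0, 0.5, 1, 2 or 6 h. Acetonitrile quench, then HPLC at 254 nm.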

[19] = Metabolic stability in human liver microsomes after 1 hrs in presence of NADPH by HPLC analysis; assay type: ADME, Microsome; conditions: read-out: Stability; outline: as §2
Platelet [20] = assay: Antiplatelet activity in platelet rich plasma (unknown origin) assessed as inhibition of ADP-induced platelet aggregation at 0.4 mM relative to control; assay type: functional
3T3-L1 [21] = assay: Induction of superoxide dismutase level in TNF-alpha-induced insulin resistant mouse 3T3L1 cells at 3 to 10 uM after 48 hrs; assay type: functional, cell-based
Outline: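 3T3-L1 preadipocytes were differentiated, and mature adipocytes made insulin resistant with TNF-α (4 ng/mL) daily for 4 days. Cells were then treated in triplicate for 48 h, with or without 20 μM C-PTIO. Lysate GSH, SOD and MDA were measured with kits. Three experiments, mean ± SD.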

**Q.** With `CN(CCOc1ccc(CC2SC(=O)NC2=O)cc1)c1ccccn1` (centres undefined) [ROSIGLITAZONE] as the compound, how does the inhibition at 2.5 µM (hERG (KCNH2) [1]) read?
**A.** 17.3%

**Q.** And the inhibition at 40 µM (hERG (KCNH2) [2])?
**A.** 57.9%

**Q.** What about the IC50 [3] of the same compound?
**A.** 29.5 µM

**Q.** What about the IC50 (Platelet [4]) of the same compound?
**A.** 6400 µM

**Q.** What about the Activity (3T3-L1 [5]) of the same compound?
**A.** Active

**Q.** And the inhibition at 10 µM (hERG (KCNH2) [6])?
**A.** 30.1%

**Q.** And the Activity (Aquaporin-2 [7])?
**A.** Active

**Q.** And the inhibition at 20 µM (hERG (KCNH2) [8])?
**A.** 42.5%

**Q.** And the LD50 at 336 h [9]?
**A.** 2580 mg/kg

**Q.** What about the inhibition at 8000 µM (Platelet [10]) of the same compound?
**A.** 64%

**Q.** And the Activity [11]?
**A.** 6.6 g

**Q.** And the IC50 (Platelet [12])?
**A.** 5700 µM

**Q.** And the inhibition at 1.25 µM (hERG (KCNH2) [13])?
**A.** 9.38%

**Q.** And the Activity (Aquaporin-2 [14])?
**A.** Active

**Q.** And the Activity (L02)?
**A.** 11.8%

**Q.** And the inhibition at 5 µM (hERG (KCNH2) [15])?
**A.** 23.3%

**Q.** And the EC50 (3T3-L1 [16])?
**A.** 1.72 µM

**Q.** And the Activity (3T3-L1 [17])?
**A.** Active

**Q.** For `CCN(CC)/[N+]([O-])=N/OCOC(=O)/C=C/c1ccc(OC(=O)OCN2C(=O)SC(Cc3ccc(OCCN(C)c4ccccn4)cc3)C2=O)c(OC)c1` (centres undefined), which inhibition at 2.5 µM (hERG (KCNH2) [1]) is on record?
**A.** 10.8%

**Q.** And the inhibition at 40 µM (hERG (KCNH2) [2])?
**A.** 39.5%

**Q.** What about the IC50 [3] of the same compound?
**A.** > 40 µM

**Q.** And the IC50 (Platelet [4])?
**A.** 700 µM

**Q.** What about the Activity (3T3-L1 [5]) of the same compound?
**A.** Active

**Q.** What about the inhibition at 10 µM (hERG (KCNH2) [6]) of the same compound?
**A.** 18%

**Q.** And the Activity (Aquaporin-2 [7])?
**A.** Not Active

**Q.** What about the inhibition at 20 µM (hERG (KCNH2) [8]) of the same compound?
**A.** 26.2%

**Q.** And the LD50 at 336 h [9]?
**A.** > 5000 mg/kg

**Q.** What about the remaining at 2 h [18] of the same compound?
**A.** 85.3%

**Q.** And the remaining at 1 h [19]?
**A.** 89.9%

**Q.** And the Activity [11]?
**A.** 3.4 g

**Q.** And the inhibition at 400 µM (Platelet [20])?
**A.** 18.8%

**Q.** What about the IC50 (Platelet [12]) of the same compound?
**A.** 2100 µM

**Q.** What about the inhibition at 1.25 µM (hERG (KCNH2) [13]) of the same compound?
**A.** 9.06%

**Q.** And the Activity (Aquaporin-2 [14])?
**A.** Not Active

**Q.** And the Activity (3T3-L1 [21])?
**A.** Active

**Q.** And the Activity (L02)?
**A.** 47.8%

**Q.** What about the inhibition at 5 µM (hERG (KCNH2) [15]) of the same compound?
**A.** 14.5%

**Q.** What about the EC50 (3T3-L1 [16]) of the same compound?
**A.** 1.08 µM

**Q.** What about the Activity (3T3-L1 [17]) of the same compound?
**A.** Active
